The source made the active and inactive calls. The rule behind the calls is not given here.
Columns and labels:
[1] = biological target: T1, Metabotropic glutamate receptor 2 (Homo sapiens, UniProt Q14416); assay: Displacement of [3H]JNJ-46281222 from human metabotropic glutamate receptor 2 expressed in CHOK1 cell membranes assessed as association rate constant measured every 30 sec for 120 mins by scintillation proximity assay
Outline: (§1)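 For the SPA competition association, CHO-K1_hmGlu2 membranes (20 µg) were pre-coupled 30 min to WGA SPA beads, then mixed with 6 nM [3H]JNJ-46281222, competitor and 1 mM glutamate. Counts were read every 30 s for 120 min at 28°C.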
Target sequence in this assay (Q14416 19-872 limits assumed): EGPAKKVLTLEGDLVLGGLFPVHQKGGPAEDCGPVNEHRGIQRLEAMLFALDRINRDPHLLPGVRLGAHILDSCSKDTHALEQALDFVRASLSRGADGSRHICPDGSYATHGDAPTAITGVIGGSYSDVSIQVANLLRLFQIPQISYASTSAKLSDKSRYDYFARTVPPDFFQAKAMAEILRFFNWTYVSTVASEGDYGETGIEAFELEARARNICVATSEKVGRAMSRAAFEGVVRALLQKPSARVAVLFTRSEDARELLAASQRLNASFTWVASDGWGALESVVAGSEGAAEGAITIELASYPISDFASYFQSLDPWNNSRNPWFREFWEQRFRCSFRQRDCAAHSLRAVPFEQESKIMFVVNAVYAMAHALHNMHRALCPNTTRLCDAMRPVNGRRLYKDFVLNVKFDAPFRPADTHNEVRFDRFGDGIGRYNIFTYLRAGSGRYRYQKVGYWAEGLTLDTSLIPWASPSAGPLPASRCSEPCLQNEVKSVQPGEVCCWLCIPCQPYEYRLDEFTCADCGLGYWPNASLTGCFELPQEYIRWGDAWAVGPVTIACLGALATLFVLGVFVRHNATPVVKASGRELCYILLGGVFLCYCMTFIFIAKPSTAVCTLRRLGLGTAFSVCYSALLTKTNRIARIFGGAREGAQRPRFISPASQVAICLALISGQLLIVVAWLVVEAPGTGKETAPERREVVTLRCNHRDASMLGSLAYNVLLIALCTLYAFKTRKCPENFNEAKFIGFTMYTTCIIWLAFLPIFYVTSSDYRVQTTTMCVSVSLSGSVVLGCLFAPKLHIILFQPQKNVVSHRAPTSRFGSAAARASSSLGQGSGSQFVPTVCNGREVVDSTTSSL

[2] = biological target: T1, Metabotropic glutamate receptor 2; assay: Positive allosteric modulation of human metabotropic glutamate receptor 2 expressed in CHOK1 cell membranes assessed as increase in glutamate-induced [35S]GTPgammaS binding preincubated for 30 mins followed by [35S]GTPgammaS addition measured after 30 mins by Topcount scintillation counting method; type: functional
[3] = biological target: T1, Metabotropic glutamate receptor 2; assay: Binding affinity to human metabotropic glutamate receptor 2 expressed in CHOK1 cell membranes by scintillation proximity assay
[4] = biological target: T1, Metabotropic glutamate receptor 2; assay: Displacement of [3H]JNJ-46281222 from human metabotropic glutamate receptor 2 expressed in CHOK1 cell membranes assessed as residence time measured every 30 sec for 120 mins by scintillation proximity assay; outline: as §1
Target sequence in this assay (Q14416 19-872 limits assumed): as above

[5] = biological target: T1, Metabotropic glutamate receptor 2; assay: Displacement of [3H]-JNJ46281222 from human metabotropic glutamate receptor 2 expressed in CHOK1 cell membranes after 60 mins by liquid scintillation counting method
[6] = biological target: T1, Metabotropic glutamate receptor 2; assay: Displacement of [3H]JNJ-46281222 from human metabotropic glutamate receptor 2 expressed in CHOK1 cell membranes assessed as dissociation rate constant measured every 30 sec for 120 mins by scintillation proximity assay; outline: as §1
Target sequence in this assay (Q14416 19-872 limits assumed): as above

[7] = biological target: Metabotropic glutamate receptor 1 (Homo sapiens) (UniProt Q13255); assay: Agonist activity at human metabotropic glutamate receptor 1 expressed in HEK293 cells assessed as induction of Ca2+ internalization after 1 hr by fluo-4-AM dye based fluorescence assay; type: functional, cell-based
[8] = biological target: Metabotropic glutamate receptor 4 (Homo sapiens) (UniProt Q14833); assay: Antagonist activity at human metabotropic glutamate receptor 4 assessed as inhibition of glutamate-induced [35S]GTPgammaS binding preincubated for 30 mins followed by [35S]GTPgammaS addition measured after 30 mins by Topcount scintillation counting method; type: functional
[9] = biological target: Metabotropic glutamate receptor 8 (Homo sapiens) (UniProt O00222); assay: Antagonist activity at human metabotropic glutamate receptor 8 expressed in HEK293 cells assessed as inhibition of glutamate-induced Ca2+ internalization after 1 hr by fluo-4-AM dye based fluorescence assay; type: functional, cell-based
[10] = biological target: Metabotropic glutamate receptor 3 (Homo sapiens) (UniProt Q14832); assay: Antagonist activity at human metabotropic glutamate receptor 3 expressed in HEK293 cells assessed as inhibition of glutamate-induced Ca2+ internalization after 1 hr by fluo-4-AM dye based fluorescence assay; type: functional, cell-based
[11] = biological target: Metabotropic glutamate receptor 6 (Rattus norvegicus) (UniProt P35349); assay: Antagonist activity at rat metabotropic glutamate receptor 6 expressed in CHO cell membranes assessed as inhibition of glutamate-induced [35S]GTPgammaS binding preincubated for 30 mins followed by [35S]GTPgammaS addition measured after 30 mins by Topcount scintillation counting method; type: functional
[12] = biological target: Metabotropic glutamate receptor 1 (Homo sapiens) (UniProt Q13255); assay: Antagonist activity at human metabotropic glutamate receptor 1 expressed in HEK293 cells assessed as inhibition of glutamate-induced Ca2+ internalization after 1 hr by fluo-4-AM dye based fluorescence assay; type: functional, cell-based
[13] = biological target: T1, Metabotropic glutamate receptor 2; assay: Displacement of [3H]-JNJ46281222 from human metabotropic glutamate receptor 2 expressed in CHOK1 cell membranes after 60 mins by microbeta counting analysis
[14] = biological target: Metabotropic glutamate receptor 8 (Homo sapiens) (UniProt O00222); assay: Agonist activity at human metabotropic glutamate receptor 8 expressed in HEK293 cells assessed as induction of Ca2+ internalization after 1 hr by fluo-4-AM dye based fluorescence assay; type: functional, cell-based
[15] = biological target: Metabotropic glutamate receptor 4 (Homo sapiens) (UniProt Q14833); assay: Agonist activity at human metabotropic glutamate receptor 4 assessed as increase in [35S]GTPgammaS binding preincubated for 30 mins followed by [35S]GTPgammaS addition measured after 30 mins by Topcount scintillation counting method; type: functional
[16] = biological target: Metabotropic glutamate receptor 6 (Rattus norvegicus) (UniProt P35349); assay: Agonist activity at rat metabotropic glutamate receptor 6 expressed in CHO cell membranes assessed as increase in [35S]GTPgammaS binding preincubated for 30 mins followed by [35S]GTPgammaS addition measured after 30 mins by Topcount scintillation counting method; type: functional
[17] = biological target: Metabotropic glutamate receptor 7 (Homo sapiens) (UniProt Q14831); assay: Agonist activity at human metabotropic glutamate receptor 7 expressed in HEK293 cells assessed as induction of Ca2+ internalization after 1 hr by fluo-4-AM dye based fluorescence assay; type: functional, cell-based
[18] = biological target: Metabotropic glutamate receptor 5 (Homo sapiens) (UniProt P41594); assay: Antagonist activity at human metabotropic glutamate receptor 5 expressed in HEK293 cells assessed as inhibition of glutamate-induced Ca2+ internalization after 1 hr by fluo-4-AM dye based fluorescence assay; type: functional, cell-based
[19] = biological target: Metabotropic glutamate receptor 7 (Homo sapiens) (UniProt Q14831); assay: Antagonist activity at human metabotropic glutamate receptor 7 expressed in HEK293 cells assessed as inhibition of glutamate-induced Ca2+ internalization after 1 hr by fluo-4-AM dye based fluorescence assay; type: functional, cell-based
[20] = biological target: Metabotropic glutamate receptor 5 (Homo sapiens) (UniProt P41594); assay: Positive allosteric modulation of human metabotropic glutamate receptor 5 expressed in HEK293 cells assessed as induction of Ca2+ […] after 1 hr in the presence of glutamate by fluo-4-AM dye based fluorescence assay; type: functional, cell-based
[21] = biological target: Metabotropic glutamate receptor 3 (Homo sapiens) (UniProt Q14832); assay: Agonist activity at human metabotropic glutamate receptor 3 expressed in HEK293 cells assessed as induction of Ca2+ internalization after 1 hr by fluo-4-AM dye based fluorescence assay; type: functional, cell-based
[22] = biological target: Metabotropic glutamate receptor 5 (Homo sapiens) (UniProt P41594); assay: Agonist activity at human metabotropic glutamate receptor 5 expressed in HEK293 cells assessed as induction of Ca2+ internalization after 1 hr by fluo-4-AM dye based fluorescence assay; type: functional, cell-based

Metabotropic glutamate receptor 1 (Homo sapiens), sequence (Q13255 19-1194 limits assumed): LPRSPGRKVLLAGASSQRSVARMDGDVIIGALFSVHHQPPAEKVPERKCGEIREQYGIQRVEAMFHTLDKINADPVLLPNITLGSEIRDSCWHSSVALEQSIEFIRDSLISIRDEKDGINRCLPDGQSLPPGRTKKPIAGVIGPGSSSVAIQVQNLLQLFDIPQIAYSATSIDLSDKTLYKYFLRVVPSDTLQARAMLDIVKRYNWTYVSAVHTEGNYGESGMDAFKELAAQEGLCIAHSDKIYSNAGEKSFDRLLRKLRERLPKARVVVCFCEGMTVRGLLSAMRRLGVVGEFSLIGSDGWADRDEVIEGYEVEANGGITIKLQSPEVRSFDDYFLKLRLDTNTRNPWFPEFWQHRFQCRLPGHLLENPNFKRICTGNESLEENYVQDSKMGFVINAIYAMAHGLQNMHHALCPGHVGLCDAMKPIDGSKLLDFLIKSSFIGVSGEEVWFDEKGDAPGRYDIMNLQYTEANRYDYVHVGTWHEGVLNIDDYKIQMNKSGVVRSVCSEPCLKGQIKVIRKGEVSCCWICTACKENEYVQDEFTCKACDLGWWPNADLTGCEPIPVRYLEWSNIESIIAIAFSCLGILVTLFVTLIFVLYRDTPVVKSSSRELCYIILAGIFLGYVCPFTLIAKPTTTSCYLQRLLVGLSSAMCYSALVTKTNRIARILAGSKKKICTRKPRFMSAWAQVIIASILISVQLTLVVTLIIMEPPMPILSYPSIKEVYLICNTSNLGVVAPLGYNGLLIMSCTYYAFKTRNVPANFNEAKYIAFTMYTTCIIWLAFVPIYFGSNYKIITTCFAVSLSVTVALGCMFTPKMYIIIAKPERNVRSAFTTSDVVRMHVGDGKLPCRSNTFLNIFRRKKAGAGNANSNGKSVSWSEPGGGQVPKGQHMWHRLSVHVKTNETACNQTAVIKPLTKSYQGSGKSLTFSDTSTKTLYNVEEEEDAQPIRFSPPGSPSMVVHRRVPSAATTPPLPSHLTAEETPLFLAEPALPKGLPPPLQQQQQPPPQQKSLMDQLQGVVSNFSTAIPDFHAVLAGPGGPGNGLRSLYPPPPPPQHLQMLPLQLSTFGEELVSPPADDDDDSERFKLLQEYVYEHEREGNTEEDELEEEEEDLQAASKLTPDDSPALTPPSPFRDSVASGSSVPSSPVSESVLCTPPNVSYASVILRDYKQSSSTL
Metabotropic glutamate receptor 5 (Homo sapiens), sequence (P41594 21-1212 limits assumed): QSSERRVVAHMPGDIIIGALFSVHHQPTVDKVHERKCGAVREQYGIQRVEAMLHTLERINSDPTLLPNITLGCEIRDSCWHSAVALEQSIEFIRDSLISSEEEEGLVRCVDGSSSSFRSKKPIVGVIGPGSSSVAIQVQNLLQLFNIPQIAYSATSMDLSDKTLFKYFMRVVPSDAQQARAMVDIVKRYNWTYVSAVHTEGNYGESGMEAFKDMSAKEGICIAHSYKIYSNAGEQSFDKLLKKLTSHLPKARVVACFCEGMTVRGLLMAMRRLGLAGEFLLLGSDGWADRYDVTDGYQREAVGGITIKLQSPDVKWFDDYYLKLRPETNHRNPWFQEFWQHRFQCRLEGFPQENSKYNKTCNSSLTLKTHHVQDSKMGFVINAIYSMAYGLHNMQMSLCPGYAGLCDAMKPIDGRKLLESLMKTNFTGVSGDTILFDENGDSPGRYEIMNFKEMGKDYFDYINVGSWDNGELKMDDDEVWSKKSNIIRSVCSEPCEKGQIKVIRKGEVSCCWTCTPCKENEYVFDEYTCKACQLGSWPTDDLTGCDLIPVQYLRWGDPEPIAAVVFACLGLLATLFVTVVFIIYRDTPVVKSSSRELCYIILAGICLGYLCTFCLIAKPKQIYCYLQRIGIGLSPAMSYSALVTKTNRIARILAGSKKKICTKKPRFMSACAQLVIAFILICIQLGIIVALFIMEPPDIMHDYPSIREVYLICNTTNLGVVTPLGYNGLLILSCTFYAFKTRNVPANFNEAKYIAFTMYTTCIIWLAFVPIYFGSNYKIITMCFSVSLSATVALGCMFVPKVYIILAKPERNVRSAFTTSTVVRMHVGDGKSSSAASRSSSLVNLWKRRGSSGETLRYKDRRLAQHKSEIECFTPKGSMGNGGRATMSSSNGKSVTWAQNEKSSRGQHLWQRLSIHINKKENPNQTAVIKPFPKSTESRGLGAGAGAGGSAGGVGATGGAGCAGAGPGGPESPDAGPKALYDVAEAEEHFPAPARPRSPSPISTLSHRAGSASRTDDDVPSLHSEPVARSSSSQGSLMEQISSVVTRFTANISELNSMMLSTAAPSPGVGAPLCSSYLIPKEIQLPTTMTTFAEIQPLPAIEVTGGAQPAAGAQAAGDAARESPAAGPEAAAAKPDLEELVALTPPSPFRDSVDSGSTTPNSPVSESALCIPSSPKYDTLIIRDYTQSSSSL
Metabotropic glutamate receptor 7 (Homo sapiens), sequence (Q14831 whole entry): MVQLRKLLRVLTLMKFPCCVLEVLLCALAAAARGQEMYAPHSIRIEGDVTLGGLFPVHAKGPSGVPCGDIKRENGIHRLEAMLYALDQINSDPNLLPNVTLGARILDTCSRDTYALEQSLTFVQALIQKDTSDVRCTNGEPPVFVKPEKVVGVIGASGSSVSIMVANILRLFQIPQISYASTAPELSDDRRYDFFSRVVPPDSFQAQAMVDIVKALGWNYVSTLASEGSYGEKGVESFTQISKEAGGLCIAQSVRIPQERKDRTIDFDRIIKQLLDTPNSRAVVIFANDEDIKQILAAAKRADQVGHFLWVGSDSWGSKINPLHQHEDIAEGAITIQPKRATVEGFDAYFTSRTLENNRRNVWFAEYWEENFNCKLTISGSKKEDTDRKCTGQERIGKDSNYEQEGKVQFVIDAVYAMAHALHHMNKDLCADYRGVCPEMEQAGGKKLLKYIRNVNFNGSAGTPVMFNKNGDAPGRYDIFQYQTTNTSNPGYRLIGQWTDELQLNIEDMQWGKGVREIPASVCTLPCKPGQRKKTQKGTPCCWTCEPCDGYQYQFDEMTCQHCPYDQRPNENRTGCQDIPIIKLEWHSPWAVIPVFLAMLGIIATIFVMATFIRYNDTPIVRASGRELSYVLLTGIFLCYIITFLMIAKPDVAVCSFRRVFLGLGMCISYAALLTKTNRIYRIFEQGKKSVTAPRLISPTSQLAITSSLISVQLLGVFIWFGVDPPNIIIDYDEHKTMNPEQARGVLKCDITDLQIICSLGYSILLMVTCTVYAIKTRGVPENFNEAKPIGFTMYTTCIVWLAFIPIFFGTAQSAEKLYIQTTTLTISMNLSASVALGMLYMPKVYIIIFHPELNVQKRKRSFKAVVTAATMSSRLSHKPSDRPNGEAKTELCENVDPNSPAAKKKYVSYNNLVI
Metabotropic glutamate receptor 6 (Rattus norvegicus), sequence (P35349 whole entry): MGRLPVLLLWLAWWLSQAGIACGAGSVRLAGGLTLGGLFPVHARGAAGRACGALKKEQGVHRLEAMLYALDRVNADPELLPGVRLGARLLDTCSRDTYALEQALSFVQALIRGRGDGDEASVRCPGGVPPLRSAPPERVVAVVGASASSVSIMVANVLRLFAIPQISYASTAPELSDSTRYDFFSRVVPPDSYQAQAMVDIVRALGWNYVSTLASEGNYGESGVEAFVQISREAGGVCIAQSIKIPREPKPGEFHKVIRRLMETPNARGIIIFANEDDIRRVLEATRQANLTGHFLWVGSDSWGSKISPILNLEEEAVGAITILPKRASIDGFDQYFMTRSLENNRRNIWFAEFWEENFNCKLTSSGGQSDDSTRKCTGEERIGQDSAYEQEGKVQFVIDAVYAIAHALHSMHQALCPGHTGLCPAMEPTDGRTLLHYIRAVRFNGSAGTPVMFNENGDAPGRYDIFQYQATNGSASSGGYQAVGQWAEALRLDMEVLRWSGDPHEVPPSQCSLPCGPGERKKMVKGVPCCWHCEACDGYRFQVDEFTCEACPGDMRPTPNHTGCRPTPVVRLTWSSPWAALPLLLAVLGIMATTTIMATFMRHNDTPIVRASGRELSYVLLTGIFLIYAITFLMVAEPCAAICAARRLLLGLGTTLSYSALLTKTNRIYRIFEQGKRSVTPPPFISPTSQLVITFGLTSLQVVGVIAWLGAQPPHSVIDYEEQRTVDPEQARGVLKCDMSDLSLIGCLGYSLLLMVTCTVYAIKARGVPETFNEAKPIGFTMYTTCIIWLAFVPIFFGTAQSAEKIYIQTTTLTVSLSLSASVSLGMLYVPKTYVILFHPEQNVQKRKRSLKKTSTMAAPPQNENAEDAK

Compound	K [1]	EC50 [2]	Kd [3]	TIME [4]	K [6]	Ki [13]	further results
CC(C)C(=O)c1ccc(OCc2ccc(CNC(=O)c3cn(C)cn3)cc2)c(C(F)(F)F)c1O	1.2 ×10⁶ /M/min	107 nM	100 nM	0.14 h	0.12 min⁻¹	–	Ki [5]: 79.4 nM
N#Cc1c(N2CCC(c3ccccc3)CC2)ccn(CC2CC2)c1=O	1.7 ×10⁶ /M/min	79.4 nM	51 nM	0.185 h	0.09 min⁻¹	–	Ki [5]: 26.3 nM
Cc1ccc(Oc2ccc(-c3ccn4c(CC5CC5)nnc4c3Cl)cc2Cl)c(C)n1	6.2 ×10⁷ /M/min	12.3 nM	1 nM	0.272 h	0.061 min⁻¹	6.03 nM	Activity [7]: inactive; inhibition [8]: inactive; inhibition [9]: inactive; inhibition [10]: inactive; inhibition [11]: inactive; inhibition [12]: inactive; Activity [14]: inactive; Activity [15]: inactive; Activity [16]: inactive; Activity [17]: inactive; inhibition [18]: inactive; inhibition [19]: inactive; Activity [20]: inactive; Activity [21]: inactive; Activity [22]: inactive
COc1ccc(COc2ccc(-c3ccn4c(CC5CC5)nnc4c3C(F)(F)F)cc2F)cn1	1.1 ×10⁷ /M/min	40.7 nM	16 nM	0.0967 h	0.173 min⁻¹	11.7 nM	–
COc1ccc(CNc2ccc(-c3ccn4c(CC5CC5)nnc4c3Cl)cc2)cn1	6.2 ×10⁶ /M/min	151 nM	15.6 nM	0.172 h	0.097 min⁻¹	7.41 nM	–
O[C@H]1CC[C@H](Nc2ccc(-c3ccn4c(CC(F)(F)F)nnc4c3Cl)cc2Cl)CC1	6.7 ×10⁶ /M/min	41.7 nM	10.8 nM	0.227 h	0.074 min⁻¹	6.03 nM	Activity [7]: inactive; inhibition [8]: inactive; inhibition [9]: inactive; inhibition [10]: inactive; inhibition [11]: inactive; inhibition [12]: inactive; Activity [14]: inactive; Activity [15]: inactive; Activity [16]: inactive; Activity [17]: inactive; inhibition [18]: inactive; inhibition [19]: inactive; Activity [20]: inactive; Activity [21]: inactive; Activity [22]: inactive
Cc1ccc(Oc2ccc(-c3ccn4c(CC5CC5)nnc4c3C(F)(F)F)cc2Cl)c(C)n1	6.1 ×10⁶ /M/min	2.88 nM	7.3 nM	0.378 h	0.044 min⁻¹	1.51 nM	–
Cc1cc(Oc2ccc(-c3ccn4c(CC5CC5)nnc4c3C(F)(F)F)cc2F)ccn1	9.8 ×10⁶ /M/min	56.2 nM	9.2 nM	0.185 h	0.09 min⁻¹	7.08 nM	–
Cc1cc(Oc2ccc(-c3ccn4c(CC5CC5)nnc4c3C(F)(F)F)cc2F)cc(C)n1	8.3 ×10⁶ /M/min	64.6 nM	11.5 nM	0.175 h	0.095 min⁻¹	10 nM	–
Fc1cc(-c2ccn3c(CC4CC4)nnc3c2C(F)(F)F)ccc1NC1CC1	7.7 ×10⁷ /M/min	30.2 nM	1.1 nM	0.198 h	0.086 min⁻¹	3.63 nM	–
Fc1cc(-c2ccn3c(CC4CC4)nnc3c2Cl)ccc1NC1CC1	4.8 ×10⁶ /M/min	63.1 nM	12.7 nM	0.273 h	0.061 min⁻¹	10.2 nM	Activity [7]: inactive; inhibition [8]: inactive; inhibition [9]: inactive; inhibition [10]: inactive; inhibition [11]: inactive; inhibition [12]: inactive; Activity [14]: inactive; Activity [15]: inactive; Activity [16]: inactive; Activity [17]: inactive; inhibition [18]: inactive; inhibition [19]: inactive; Activity [20]: inactive; Activity [21]: inactive; Activity [22]: inactive
Clc1cc(-c2ccn3c(CC4CC4)nnc3c2Cl)ccc1NC1CC1	1.4 ×10⁷ /M/min	29.5 nM	6.1 nM	0.198 h	0.084 min⁻¹	6.76 nM	–
COc1ccc(COc2ccc(-c3ccn4c(CC5CC5)nnc4c3C(F)(F)F)cc2)cn1	1.4 ×10⁷ /M/min	57.5 nM	8.7 nM	0.133 h	0.125 min⁻¹	8.71 nM	–
CCOCc1nnc2c(C(F)(F)F)c(-c3ccc(Oc4ccc(C)nc4C)c(F)c3)ccn12	3.6 ×10⁷ /M/min	29.5 nM	2.1 nM	0.223 h	0.075 min⁻¹	11.7 nM	–
O[C@H]1CC[C@H](Nc2ccc(-c3ccn4c(CC5CC5)nnc4c3Cl)cc2Cl)CC1	6.7 ×10⁶ /M/min	33.1 nM	12.7 nM	0.197 h	0.084 min⁻¹	3.02 nM	–

Reference: ChEMBL document CHEMBL4038323, “Discovery and Kinetic Profiling of 7-Aryl-1,2,4-triazolo[4,3-a]pyridines: Positive Allosteric Modulators of the Metabotropic Glutamate Receptor 2” (J Med Chem, 2017)
